# Results published in ChEMBL document CHEMBL4152363, “Andrographolide derivative as STAT3 inhibitor that protects acute liver damage in mice” (Bioorg Med Chem, 2018).
# Calls of active or inactive are those of the source. The rule behind the calls is not given here.
# Target: T1, Signal transducer and activator of transcription 3 (Homo sapiens, UniProt P40763)
# Experiment: Inhibition of […] activation in human HeLa cells incubated […] for 16 hrs followed by compound addition measured after 4 hrs by luciferase reporter gene assay
# Type: cell-based
# Conditions: not given
# In short: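 NF-κB pathway in AD-293 or HeLa cells stimulated with 50 ng/mL TNF-α; compound treatment 4 h; luciferase activity read from cell extracts; EC50 derived.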
# T1 sequence (P40763 whole entry): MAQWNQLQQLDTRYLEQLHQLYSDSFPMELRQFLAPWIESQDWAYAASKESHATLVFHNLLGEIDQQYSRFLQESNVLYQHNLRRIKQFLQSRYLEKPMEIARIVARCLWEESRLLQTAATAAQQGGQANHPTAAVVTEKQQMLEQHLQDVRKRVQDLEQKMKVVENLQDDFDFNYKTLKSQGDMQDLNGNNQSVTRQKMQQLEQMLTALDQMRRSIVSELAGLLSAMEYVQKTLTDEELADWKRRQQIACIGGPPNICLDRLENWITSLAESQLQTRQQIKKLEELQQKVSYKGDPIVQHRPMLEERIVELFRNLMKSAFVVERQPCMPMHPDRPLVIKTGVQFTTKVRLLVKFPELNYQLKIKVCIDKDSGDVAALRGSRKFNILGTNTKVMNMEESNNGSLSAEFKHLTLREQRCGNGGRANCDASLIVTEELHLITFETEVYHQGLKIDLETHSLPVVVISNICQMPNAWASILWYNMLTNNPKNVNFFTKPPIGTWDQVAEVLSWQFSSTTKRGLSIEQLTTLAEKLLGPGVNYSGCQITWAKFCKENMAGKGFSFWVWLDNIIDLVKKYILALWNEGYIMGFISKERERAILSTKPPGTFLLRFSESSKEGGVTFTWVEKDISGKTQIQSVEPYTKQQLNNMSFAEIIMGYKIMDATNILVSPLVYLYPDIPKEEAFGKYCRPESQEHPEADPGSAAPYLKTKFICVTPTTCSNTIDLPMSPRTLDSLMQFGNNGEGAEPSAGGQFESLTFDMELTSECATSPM
row,Structure (SMILES),EC50
1,C=C1CC[C@@H]2[C@](C)(CO)[C@H](O)CC[C@@]2(C)[C@@H]1C/C=C1/C(=O)OC[C@H]1O[Si](C)(C)C(C)(C)C,> 10 µM
2,CC(C)(C)[Si](C)(C)O[C@@H]1CC[C@]2(C)[C@H](CC[C@]3(CO3)[C@H]2C/C=C2/C(=O)OC[C@H]2O)[C@]1(C)CO,> 10 µM
3,CC(C)(C)[Si](C)(C)O[C@@H]1CC[C@]2(C)[C@H](CC[C@@]3(CO3)[C@H]2C/C=C2/C(=O)OC[C@H]2O)[C@]1(C)CO,> 10 µM
4,C=C1CC[C@@H]2[C@](C)(CO[Si](C)(C)C(C)(C)C)[C@H](OC(C)=O)CC[C@@]2(C)[C@@H]1C/C=C1/C(=O)OC[C@H]1OC(C)=O,> 10 µM

# Target: T1, Signal transducer and activator of transcription 3
# Experiment: Inhibition of IFNgamma-stimulated STAT3 activation in human HeLa cells incubated with IFNgamma for 16 hrs followed by compound addition measured after 24 hrs by luciferase reporter gene assay
# Type: cell-based
# Conditions: not given
# In short: (§1)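 AD-293 or HeLa cells in DMEM/10% FBS stimulated with 20 pg/mL IFN-γ; compound treatment 24 h; luciferase activity measured in cell extracts; EC50 derived.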
row,Structure (SMILES),EC50
1,C=C1CC[C@@H]2[C@](C)(CO)[C@H](O)CC[C@@]2(C)[C@@H]1C/C=C1/C(=O)OC[C@H]1O[Si](C)(C)C(C)(C)C,6.57 µM
2,CC(C)(C)[Si](C)(C)O[C@@H]1CC[C@]2(C)[C@H](CC[C@]3(CO3)[C@H]2C/C=C2/C(=O)OC[C@H]2O)[C@]1(C)CO,8.34 µM
3,CC(C)(C)[Si](C)(C)O[C@@H]1CC[C@]2(C)[C@H](CC[C@@]3(CO3)[C@H]2C/C=C2/C(=O)OC[C@H]2O)[C@]1(C)CO,6.15 µM
4,C=C1CC[C@@H]2[C@](C)(CO[Si](C)(C)C(C)(C)C)[C@H](OC(C)=O)CC[C@@]2(C)[C@@H]1C/C=C1/C(=O)OC[C@H]1OC(C)=O,5.8 µM

# Tested on: HeLa
# Experiment: Cytotoxicity against human HeLa cells
# Type: cell-based
# Conditions: not given
# In short: (§2)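 AD-293 or HeLa cells grown in high-glucose DMEM with 10% FBS and 1% penicillin-streptomycin; compound exposure 24 h; cytotoxicity reported as CC10.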
row,Structure (SMILES),CC10
1,C=C1CC[C@@H]2[C@](C)(CO)[C@H](O)CC[C@@]2(C)[C@@H]1C/C=C1/C(=O)OC[C@H]1O[Si](C)(C)C(C)(C)C,> 10 µM
2,CC(C)(C)[Si](C)(C)O[C@@H]1CC[C@]2(C)[C@H](CC[C@]3(CO3)[C@H]2C/C=C2/C(=O)OC[C@H]2O)[C@]1(C)CO,> 10 µM
3,CC(C)(C)[Si](C)(C)O[C@@H]1CC[C@]2(C)[C@H](CC[C@@]3(CO3)[C@H]2C/C=C2/C(=O)OC[C@H]2O)[C@]1(C)CO,> 10 µM
4,C=C1CC[C@@H]2[C@](C)(CO[Si](C)(C)C(C)(C)C)[C@H](OC(C)=O)CC[C@@]2(C)[C@@H]1C/C=C1/C(=O)OC[C@H]1OC(C)=O,> 10 µM

# Target: T1, Signal transducer and activator of transcription 3
# Experiment: Inhibition of […] activation in human AD293 cells incubated […] for 16 hrs followed by compound addition measured after 4 hrs by luciferase reporter gene assay
# Type: cell-based
# Conditions: not given
row,Structure (SMILES),EC50
1,C=C1CC[C@@H]2[C@](C)(CO)[C@H](O)CC[C@@]2(C)[C@@H]1C/C=C1/C(=O)OC[C@H]1O[Si](C)(C)C(C)(C)C,> 10 µM
2,CC(C)(C)[Si](C)(C)O[C@@H]1CC[C@]2(C)[C@H](CC[C@]3(CO3)[C@H]2C/C=C2/C(=O)OC[C@H]2O)[C@]1(C)CO,> 10 µM
3,CC(C)(C)[Si](C)(C)O[C@@H]1CC[C@]2(C)[C@H](CC[C@@]3(CO3)[C@H]2C/C=C2/C(=O)OC[C@H]2O)[C@]1(C)CO,> 10 µM
4,C=C1CC[C@@H]2[C@](C)(CO[Si](C)(C)C(C)(C)C)[C@H](OC(C)=O)CC[C@@]2(C)[C@@H]1C/C=C1/C(=O)OC[C@H]1OC(C)=O,> 10 µM

# Tested on: AD293
# Experiment: Cytotoxicity against human AD293 cells
# Type: cell-based
# Conditions: ad293
# In short: as §2
row,Structure (SMILES),CC10
1,C=C1CC[C@@H]2[C@](C)(CO)[C@H](O)CC[C@@]2(C)[C@@H]1C/C=C1/C(=O)OC[C@H]1O[Si](C)(C)C(C)(C)C,> 10 µM
2,CC(C)(C)[Si](C)(C)O[C@@H]1CC[C@]2(C)[C@H](CC[C@]3(CO3)[C@H]2C/C=C2/C(=O)OC[C@H]2O)[C@]1(C)CO,> 10 µM
3,CC(C)(C)[Si](C)(C)O[C@@H]1CC[C@]2(C)[C@H](CC[C@@]3(CO3)[C@H]2C/C=C2/C(=O)OC[C@H]2O)[C@]1(C)CO,> 10 µM
4,C=C1CC[C@@H]2[C@](C)(CO[Si](C)(C)C(C)(C)C)[C@H](OC(C)=O)CC[C@@]2(C)[C@@H]1C/C=C1/C(=O)OC[C@H]1OC(C)=O,> 10 µM

# Target: T2, Signal transducer and activator of transcription 1-alpha/beta (Homo sapiens) (UniProt P42224)
# T2 sequence (whole entry): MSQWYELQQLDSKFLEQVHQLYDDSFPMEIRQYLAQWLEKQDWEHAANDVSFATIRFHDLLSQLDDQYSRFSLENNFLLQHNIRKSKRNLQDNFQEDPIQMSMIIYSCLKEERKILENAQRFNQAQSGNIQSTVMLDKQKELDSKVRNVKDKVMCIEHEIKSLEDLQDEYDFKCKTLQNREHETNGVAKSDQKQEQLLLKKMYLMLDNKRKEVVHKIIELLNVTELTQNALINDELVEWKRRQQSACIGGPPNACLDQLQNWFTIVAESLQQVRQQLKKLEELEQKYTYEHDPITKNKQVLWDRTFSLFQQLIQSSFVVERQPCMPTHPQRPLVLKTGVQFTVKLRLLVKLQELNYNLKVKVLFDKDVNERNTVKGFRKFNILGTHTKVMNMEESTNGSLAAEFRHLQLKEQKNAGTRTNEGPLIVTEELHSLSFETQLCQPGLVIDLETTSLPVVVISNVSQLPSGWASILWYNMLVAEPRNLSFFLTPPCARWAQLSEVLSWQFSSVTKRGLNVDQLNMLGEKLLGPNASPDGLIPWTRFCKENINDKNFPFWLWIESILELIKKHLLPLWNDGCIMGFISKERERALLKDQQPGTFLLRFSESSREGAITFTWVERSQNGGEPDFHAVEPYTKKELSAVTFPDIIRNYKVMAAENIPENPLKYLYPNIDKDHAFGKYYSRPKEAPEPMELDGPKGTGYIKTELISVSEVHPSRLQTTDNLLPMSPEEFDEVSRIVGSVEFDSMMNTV
# Experiment: Inhibition of IFNgamma-stimulated STAT1 phosphorylation at Tyr701 residues in human AD293 cell lysates incubated with IFNgamma followed by compound addition at 10 uM by Western blot analysis
# Conditions: not given
# In short: (§3)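 AD-293 cells treated with 1 μg/mL IFN-γ alone or with compounds at 10 μM; phospho- and total STAT1 and STAT3 assessed by western blot; representative of at least three independent experiments.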
row,Structure (SMILES),inhibition
1,C=C1CC[C@@H]2[C@](C)(CO)[C@H](O)CC[C@@]2(C)[C@@H]1C/C=C1/C(=O)OC[C@H]1O[Si](C)(C)C(C)(C)C,inactive
2,CC(C)(C)[Si](C)(C)O[C@@H]1CC[C@]2(C)[C@H](CC[C@]3(CO3)[C@H]2C/C=C2/C(=O)OC[C@H]2O)[C@]1(C)CO,inactive
3,CC(C)(C)[Si](C)(C)O[C@@H]1CC[C@]2(C)[C@H](CC[C@@]3(CO3)[C@H]2C/C=C2/C(=O)OC[C@H]2O)[C@]1(C)CO,inactive
4,C=C1CC[C@@H]2[C@](C)(CO[Si](C)(C)C(C)(C)C)[C@H](OC(C)=O)CC[C@@]2(C)[C@@H]1C/C=C1/C(=O)OC[C@H]1OC(C)=O,inactive

# Target: T1, Signal transducer and activator of transcription 3
# Experiment: Inhibition of IFNgamma-stimulated STAT3 phosphorylation at Tyr705 residues in human AD293 cell lysates incubated with IFNgamma followed by compound addition at 10 uM by Western blot analysis
# Conditions: not given
# In short: as §3
row,Structure (SMILES),inhibition
1,C=C1CC[C@@H]2[C@](C)(CO)[C@H](O)CC[C@@]2(C)[C@@H]1C/C=C1/C(=O)OC[C@H]1O[Si](C)(C)C(C)(C)C,inactive
2,CC(C)(C)[Si](C)(C)O[C@@H]1CC[C@]2(C)[C@H](CC[C@]3(CO3)[C@H]2C/C=C2/C(=O)OC[C@H]2O)[C@]1(C)CO,inactive
3,CC(C)(C)[Si](C)(C)O[C@@H]1CC[C@]2(C)[C@H](CC[C@@]3(CO3)[C@H]2C/C=C2/C(=O)OC[C@H]2O)[C@]1(C)CO,inactive
4,C=C1CC[C@@H]2[C@](C)(CO[Si](C)(C)C(C)(C)C)[C@H](OC(C)=O)CC[C@@]2(C)[C@@H]1C/C=C1/C(=O)OC[C@H]1OC(C)=O,inactive

# Target: T1, Signal transducer and activator of transcription 3
# Experiment: Inhibition of IL-6 stimulated STAT3 activation in human AD293 cells incubated with IL-6 for 16 hrs followed by compound addition measured after 6 hrs by luciferase reporter gene assay
# Type: cell-based
# Conditions: not given
# In short: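 AD-293 cells stimulated with 2.5 μg/mL IL-6; compound treatment 6 h; luciferase activity read from cell extracts; EC50 derived.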
row,Structure (SMILES),EC50
1,C=C1CC[C@@H]2[C@](C)(CO)[C@H](O)CC[C@@]2(C)[C@@H]1C/C=C1/C(=O)OC[C@H]1O[Si](C)(C)C(C)(C)C,10.6 µM
2,CC(C)(C)[Si](C)(C)O[C@@H]1CC[C@]2(C)[C@H](CC[C@]3(CO3)[C@H]2C/C=C2/C(=O)OC[C@H]2O)[C@]1(C)CO,> 10 µM
3,CC(C)(C)[Si](C)(C)O[C@@H]1CC[C@]2(C)[C@H](CC[C@@]3(CO3)[C@H]2C/C=C2/C(=O)OC[C@H]2O)[C@]1(C)CO,4.16 µM
4,C=C1CC[C@@H]2[C@](C)(CO[Si](C)(C)C(C)(C)C)[C@H](OC(C)=O)CC[C@@]2(C)[C@@H]1C/C=C1/C(=O)OC[C@H]1OC(C)=O,> 10 µM

# Target: T1, Signal transducer and activator of transcription 3
# Experiment: Inhibition of IFNgamma-stimulated STAT3 activation in human AD293 cells incubated with IFNgamma for 16 hrs followed by compound addition measured after 24 hrs by luciferase reporter gene assay
# Type: cell-based
# Conditions: not given
# In short: as §1
row,Structure (SMILES),EC50
1,C=C1CC[C@@H]2[C@](C)(CO)[C@H](O)CC[C@@]2(C)[C@@H]1C/C=C1/C(=O)OC[C@H]1O[Si](C)(C)C(C)(C)C,5.68 µM
2,CC(C)(C)[Si](C)(C)O[C@@H]1CC[C@]2(C)[C@H](CC[C@]3(CO3)[C@H]2C/C=C2/C(=O)OC[C@H]2O)[C@]1(C)CO,5.38 µM
3,CC(C)(C)[Si](C)(C)O[C@@H]1CC[C@]2(C)[C@H](CC[C@@]3(CO3)[C@H]2C/C=C2/C(=O)OC[C@H]2O)[C@]1(C)CO,5.39 µM
4,C=C1CC[C@@H]2[C@](C)(CO[Si](C)(C)C(C)(C)C)[C@H](OC(C)=O)CC[C@@]2(C)[C@@H]1C/C=C1/C(=O)OC[C@H]1OC(C)=O,5.05 µM

# Target: T1, Signal transducer and activator of transcription 3
# Experiment: Inhibition of IFNgamma-stimulated GFP/FLAG-tagged STAT3 dimerization in human AD293 cells incubated for 6 hrs by Western blot analysis
# Type: cell-based
# Conditions: not given
# In short: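 AD-293 cells co-transfected 48 h with GFP- and FLAG-tagged STAT3 plasmids, then IFN-γ with or without compound for 6 h; 100 μg lysate (RIPA) immunoprecipitated with anti-FLAG and protein G beads; blots probed for GFP and FLAG, chemiluminescent detection.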
row,Structure (SMILES),IC50
1,Cc1ccc(S(=O)(=O)OCC(=O)Nc2ccc(C(=O)O)cc2)cc1,86 µM
